Measurements taken from the EternaBench riboswitch data.

Test system: MS2 coat protein
Assay: apparent Kd, MS2 coat protein; higher = weaker binding; RNA-MaP array; FMN 200 µM where present
Summary of the method: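 Two titrations, one without ligand and one with constant ligand, were run with SNAP-549-labelled MS2 coat protein from 0.7 or 1.5 nM, doubling to 3 µM. The targets were designs transcribed by stalled E. coli RNA polymerase on Illumina sequencing-chip clusters, in 100 mM Tris-HCl pH 7.5, 80 mM KCl, 4 mM MgCl2, BSA, DTT, yeast tRNA and Tween-20. The apparent Kd is the median of filtered per-cluster binding-curve fits, with green signal normalised to red-channel RNA signal and control-cluster median Fmax.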

[1] = designed as: ON switch for flavin mononucleotide, no ligand
[2] = ligand present: flavin mononucleotide, designed as: ON switch for flavin mononucleotide
[3] = designed as: OFF switch for flavin mononucleotide, no ligand
[4] = ligand present: flavin mononucleotide, designed as: OFF switch for flavin mononucleotide

Sequence | apparent Kd [1] [nM] | apparent Kd [2] [nM] | apparent Kd [3] [nM] | apparent Kd [4] [nM]
AGUGUCAUCGAGAAGGCCUCAUGAACAUGAGGAUCACCCAUGUAAGAUGGGAGGAUAUCGAUGAUACAGCUACGUUUCGUAGCA | 51.1 | 31.9 |  | 
UGCCGUAGAGGAUAUACAUUGAAUUUGAUUCAUGUAAAACUACAUGAGGAUCACCCAUGUAGAAGGCUAUGGCU |  |  | 17.9 | 34.4
GGAAAUCAUGUAGGAUAUGCAUGGCGAAGCUACGCAGAAGGACAUGAGGAUCACCCAUGUUAUAGCUACCCGUUACGGUGGCAA |  |  | 131 | 119
UGAUAGCACAGAGGAUAUGCGUUGUGUUAUCUCUACAUGAGGAUCACCCAUGUAGAAGGCUGUGCUAUCUAAGUCGGAAACGAU |  |  | 5.57 | 7.16
GGAUGAGCGAUAGGAUAUGCUGGGAUUGAAUGGGUAGAAGGAUUUCUAGUGGGAAAGACAUGAGGAUCACCCAUGUCGCGGACC | 30.3 | 29.4 |  | 
AGCAUGUUUACAUGAGGAUCACCCAUGUUUUUUUAGGAUAUCAGAAGGUACAAUUUGUGUUAGAGUAAGGAUAUGAUAUAUGCG | 12.6 | 8.88 |  | 
UGGAUCAUGGGAGGAUAUCCUCAAGAGACAUGAGGAUCACCCAUGUAUUAUAAGCCGAAAGGCAUGGAGAAGGCCCAUGAUCCU | 50.3 | 19 |  | 
AUAAUGCGUGCUACGCAAAAUAACGCAGAAGGCCAACAUGAGGAUCACCCAUGUAAAAGAAAGAUGGAGGAUAUGCGGUUUGGC | 51 | 6.74 |  | 
CGGGAGUCAGGAUAUACGAACAUGUCGCCAGAUGUCAAGGUACAUGAGGAUCACCCAUGUAGAAGGGAGGAGUU |  |  | 91.9 | 56.6
CUGCUCCGUGUAGGAUAUGCAUACUCCCACUAUGCAGAAGGACAUGAGGAUCACCCAUGUAUGUUAUUAUCACGUGUAGCGUAC |  |  | 28.7 | 72.9
UUCAGCUCGUGAGGAUAUACAUGUGCUGGAAACAGCAUUAAAUAAUUCACAUGAGGAUCACCCAUGUAGAAGGCACGAGCUGAG |  |  | 17 | 34.4
GACCGUCACAGUUACCGGUUGAACGAGGAUAUGAUUACUGGGCCUGCACAUGAGGAUCACCCAUGUCAGAAGGCGUUCAGUCCC |  |  | 5.86 | 18.9
GCAGCAUCUGCAGGAUAUCAGCACGUGUAGUGCUGAGAAGGGCACAUGAGGAUCACCCAUGUGAUCAAUUAAUAUAGAUGCUGC |  |  | 5.78 | 15.8
GCAUGCUAUGUCAGGAUAUACCUCUGGAUACAUAGGUAGAAGGGACAUGAGGAUCACCCAUGUCCUCAUCAUGC |  |  | 12.4 | 23.8
GAUUCACAUGAGGAUCACCCAUGUGAGGAUAUCUAGGUGCGGAGGCUAAGGCCUCCAGAGAGAAGGCACAUGGC |  |  | 27.3 | 41.3
AAGUAGGUAGGAUAUACAUGGAUAUACAUUCAUGUGGAUUUACAUGAGGAUCACCCAUGUAGAAGGACCUAAUA |  |  | 118 | 30.8
CUGAUGUUAGGAUAUCAGGCGCCCGCCACUGGCAAAGCGCAUGAGAAGGGACAUGAGGAUCACCCAUGUAGUAA |  |  | 28.2 | 47.6
UUUUCCAAUCAAGGAUAUGUAUUAAAGAUUUGAAAACAUGAGGAUCACCCAUGUAUAUGGUGGGAACAGAAGGUGAAUAAGUAA |  |  | 221 | 231
AGUAAGAUGCAGAAGGUGUCAGCGAGAGCUGCACAUGAGGAUCACCCAUGUUGUCGGUGACGACGCAAGGAUAUGCAUCUUACA | 89.2 | 15.8 |  | 
AGAUCACAUGAGGAUCACCCAUGUGAGGAUAUGAUACUAUGUACUUCGGUACAUAGUAUCAGAAGGCAUGUGAA |  |  | 43.5 | 41.1
AACCGACAUGAGGAUCACCCAUGUCAGGAUAUGGACUGACAUCGAAAGGAUGGAGGAACCAGAAGGGACUGGGC |  |  | 37.1 | 81.6
UUCGGACUAUCAGGAUAUGGUGUAGCCUAGUAAAGGACAUGAGGAUCACCCAUGUACCAUUGGUACCAGAAGGGAUGAUCCUAC | 29.9 | 24.9 |  | 
GCGUUCUUGUAGAAGGUACAUACAAUCUCUUUUUAACACAUGACACAUGAGGAUCACCCAUGUUGUAAGGAUAUACAUGAACGC | 8.7 | 8.86 |  | 
CUGGUUGUCGUAGGAUAUGUAGGAUAUUCCUACAUGAGGAUCACCCAUGUUCGCAUGGAAGAAGGACAGAAGGACGAUGACCAG | 621 | 24.9 |  | 
GUCGGAAACGACAAAAGUAUGGAUCCAGAAGGCAUGAAACAUGAGGAUCACCCAUGUCUAAGACAUGAGGAUAUGGAUCCAUAC | 7.11 | 3.78 |  | 
GCAACGCCUGACAUGAGGAUCACCCAUGUUAGAUUGUUAUGUCAGGAUAUAGUCUCGAAACGAGACUAGAAGGGAUAUGUUGCU | 888 | 122 |  | 
GCCGCUGUAGGAUAUGCCAGGGUGGCAGCUUGAUGUGUGGCACAUGAGGAUCACCCAUGUAGAAGGACAGAAAG |  |  | 18.7 | 50.8
AAAUAACUAGGAUAUCGAGGCACAGACAUGAGGAUCACCCAUGUGUGGUCUUCGUGCUUACGAGAAGGAGUACGGC |  |  | 672 | 274

Sequence | apparent Kd [1] [nM] | apparent Kd [2] [nM] | apparent Kd [3] [nM] | apparent Kd [4] [nM]
AUCAGCUCGUAAGGAUAUACGUCACUGCGUCAGCAGUGUGGUAAGAUCACAUGAGGAUCACCCAUGUAGAAGGGACGAGCUGAU |  |  | 15.6 | 142
UGGUACUAGGGAGGAUAUGGGAAGAUACAUGAGGAUCACCCAUGUUUGAGAAUGCCGAGAGGCAACUAGAAGGCCCUAGUACCU | 430 | 18.1 |  | 
GGAGCACACAUUAACAUGAGGAUCACCCAUGUCAAAAGACAUGAGGAUAUGGAUACGAAAAGGAUCCAGAAGGCAUGGUGCUCC | 693 | 72.5 |  | 
GUGUAGUGAGGAUAUACAUGAGGAUCACCCAUGUGAAUAAGAUAGAAUAAGAUAAAGUGUAGAAGGUAUAGUGU |  |  | 53.2 | 35.3
AAAAAACAUGAGGAUCACCCAUGUCUUCGGACGUGAGGAUAUGUACAGACUUCGGUCUGUACAGAAGGCACGUAAA | 51 | 23 |  | 
AAGAAACAUGAGGAUCACCCAUGUGAGGAUAUGUAAAAGAAAAGAAAAUAAAGAAGAAACAGAAGGCACAAAGG |  |  | 40.2 | 64.4
AUAUCUUGUCGAGGAUAUGUAGUAUUGAUCUGAAAACAUGAGGAUCACCCAUGUAUACGGUGGGUACAGAAGGUGGAUGUAGAA |  |  | 416 | 427
CACGCAUGUGGAGGAUAUGCAGUUAACAUUAGCGCAGAAGGCCACAUGAGGAUCACCCAUGUCCGGCAUUAGCCGAUGUUGAUC |  |  | 139 | 227
AUGAGGUUAGGAUAUACAUGAGGAUCACCCAUGUUGAAGGGUUAGGUAGGCGGAGCUGGUAGAAGGAACGGAGC |  |  | 57.3 | 36.9
UUGAAUUUAAACAUGAGGAUCACCCAUGUGUCAUAGUUGACAUAGGAUAUGCUUAUACUUUGAAAGCAGAAGGAUGACGAUACU | 41.3 | 10.1 |  | 
AAUUAAUUGUAGAAGGUACUUAAUUAUGUUAUGUAAGGAUAUACGUAAUUAUUACGUCUUGUAUGACAUGAGGAUCACCCAUGU | 12.9 | 11 |  | 
UCCUUGUCCUGAGGAUAUCCGUGGUUCCCGAAAGGAGAAGGCAGGACAUGAGGAUCACCCAUGUACCCAGAAAACGUGCAGAGU |  |  | 163 | 273
ACCUCGUCAGGAUAUCCUAUUAAUUGUUUCAUAUUUACGAUGGAGAAGGGACAUGAGGAUCACCCAUGUUGGUC |  |  | 35.5 | 58
GAAUUCGCAUGAGGAUAUGCACUCAUUUCAUGUGCAGAAGGUAUAACAUUAGACAUGAGGAUCACCCAUGUAUUGGUCAUUAAC | 13.7 | 12.1 |  | 
GAUGUUCUGGUCAGGAUAUGCAUCCGUCGGCCGGAGCAGAAGGGACAUGAGGAUCACCCAUGUGCGGGUACAAA |  |  | 38.7 | 38.3
GCUUGUGAAGGAUAUACUGGCGACAUGCGCUCAACACGCGCACAUGAGGAUCACCCAUGUAGAAGGUCAAACAU |  |  | 23.9 | 33
GGGUACGUUUCGUAGCAGUGUCAUCGAGAAGGCCCUGACAUGAGGAUCACCCAUGUUGUUACAUGGGAGGAUAUCGAUGAUGGG | 48.4 | 8.12 |  | 
AACUCGUCAGGAUAUGCGCGCAGUUACUACGCUUCGCAAUUGCAGAAGGGACAUGAGGAUCACCCAUGUAGAUC |  |  | 34.6 | 57.3
UAAUCGUUGCAGAAGGUUAUUUUUUUAACAUUUCUCUUAACAUGAGGAUCACCCAUGUUUUUGAUGAAGGAUAUGCAACGGUAG |  |  | 6.67 | 5.51
AAGAGUGCAGGAUAUACUUGUUAGGACGGUUGGAUGGUUUGACAUGAGGAUCACCCAUGUAGAAGGGCAGAGAG |  |  | 67.7 | 67.8
GCCGAACAUGAGGAUCACCCAUGUCCGGGUAGUCAAGGAUAUGGGAAGGCAAUGCCGUGGCCAGAAGGUGGCUAUC | 99.3 | 21.3 |  | 
GGUAGAAACAUUAACAUGAGGAUCACCCAUGUCAAAAGAAAUGAGGAUAUCGUCUACAAUGUAUAUGAGAAGGCAUGGUCUGCC | 20.2 | 14.6 |  | 
CCUAUGUGAGGAUAUCACUGGUCUUUUCAUUGGAUGAUUAGUGAGAAGGCACAUGAGGAUCACCCAUGUCGGUG |  |  | 28.9 | 24.2
CGCUACAUGAGGAUCACCCAUGUACUAACUUGCACGUGAACGAGAAGGCCACAGCAACCCUGCGUGGAGGAUAUCGUGGUGCCA | 8.49 | 7.48 |  | 
UUGCCUCAGAACAUGAGGAUCACCCAUGUGCUGCGGGCAACGUAGGAUAUGAUGGUUUGAUACCAUCAGAAGGAUGAUGGUACC | 5.4 | 5.21 |  | 
AUUAUGUAAGGAUAUCUUACAUGUGACUUCGGUCACUGUCAAGAGAAGGUACAUGAGGAUCACCCAUGUAUGAC |  |  | 14 | 16.3
UUAAAUCAUGUAGGAUAUGCAUGGCGAAGCUACGCAGAAGGACAUGAGGAUCACCCAUGUUAUAGCUACUGAGUUCAGUGGCAA |  |  | 107 | 231
